Activity calls are given as the source filed them. The calls are words filed in the database; no cut-off is given here.
Key:
Leishmania donovani [1] = experiment: Antileishmanial activity against Leishmania donovani MHOM/IN/80/DD8 amastigote forms harboring luciferase gene infected in mouse J774 cells at 25 uM after 72 hrs by Steady-Glo reagent based luminescence assay relative to control; assay type: functional; conditions: MHOM/IN/80/DD8, J774, 72 h, read-out: GI
Outline: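 Stationary-phase luciferase-expressing Dd8 promastigotes infected into J774 macrophages (4×10^4/mL seeded, 24 h, 37 °C, 5% CO2) at 1:8 macrophage:parasite for 24 h. Non-internalised parasites washed off. Compounds added at 50 and 25 µM in RPMI/10% FBS for 72 h. Lysis with Steady-Glo luciferin reagent plus PBS, luminescence read. Inhibition relative to untreated infected controls.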

Leishmania donovani [2] = experiment: Induction of mitochondrial membrane potential loss in Leishmania donovani MHOM/IN/80/DD8 promastigote forms at 50 uM after 24 hrs by JC-1 staining based flow cytometry (reference value: 5.02%); assay type: functional
[3] = Cytotoxicity against mouse J774 cells assessed as reduction in cell viability after 72 hrs by MTT assay; assay type: cell-based
Outline: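 Vero and J774 cells seeded at 1×10^5 per well for 24 h, then exposed 72 h to seven two-fold dilutions from 500 to 7.81 μM. MTT solution (5 mg/mL stock) added for 2 h at 37 °C, formazan dissolved in DMSO and read at 540 nm. CC50 derived by the Huber and Koella method.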

Leishmania donovani [4] = experiment: Antileishmanial activity against Leishmania donovani amastigote forms infected in Balb/c mouse assessed as inhibition of parasitic burden in spleen at 50 mg/kg, ip administered for 5 consecutive days measured on day 7 post last treatment by Giemsa staining based assay relative to control; assay type: functional; conditions: 168 h
Leishmania donovani [5] = experiment: Antileishmanial activity against Leishmania donovani MHOM/IN/80/DD8 amastigote forms harboring luciferase gene infected in mouse J774 cells after 72 hrs by Steady-Glo reagent based luminescence assay; assay type: functional, cell-based; conditions: MHOM/IN/80/DD8, J774, 72 h
[6] = Selectivity index, ratio of CC50 for mouse J774 cells to IC50 for Leishmania donovani MHOM/IN/80/DD8 amastigote forms infected in mouse J774 cells; assay type: toxicity, cell-based; conditions: read-out: Ratio CC50/IC50
Outline: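 CC50: Vero or J774 cells (1×10^5/well) exposed 72 h to seven two-fold dilutions, 500–7.81 μM; MTT 2 h at 37 °C, formazan in DMSO read at 540 nm. IC50: luciferase-expressing Dd8 amastigotes in J774 macrophages (1:8), 72 h, luminescence, four-parameter Hill fit. SI = CC50/IC50, IC50 mean of three experiments.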

Leishmania donovani [7] = experiment: Induction of apoptosis in Leishmania donovani MHOM/IN/80/DD8 promastigote forms assessed as cell rounding at 50 uM after 48 hrs by propidium iodide staining based fluorescent microscopic method; assay type: functional
Leishmania donovani [8] = experiment: Antileishmanial activity against Leishmania donovani amastigote forms infected in Balb/c mouse assessed as reduction in liver weight at 12.5 to 200 mg/kg, ip administered for 5 consecutive days co-treated with 5 to 25 mg/kg, po miltefosine; assay type: functional, organism-based
Leishmania donovani [9] = experiment: Antileishmanial activity against Leishmania donovani amastigote forms infected in Balb/c mouse assessed as inhibition of parasitic burden in liver at 100 mg/kg, ip administered for 5 consecutive days measured on day 7 post last treatment by Giemsa staining based assay relative to control; assay type: functional; conditions: 168 h
Mus musculus [10] = experiment: Restoration of T cell proliferation in Balb/c mouse splenocytes infected with Leishmania donovani amastigote forms at 25 mg/kg, ip co-treated with 5 mg/kg, po miltefosine administered for 5 consecutive days measured on day 7 post last treatment followed by soluble Leishmania donovani promastigote antigen-stimulation for 72 hrs by MTT assay relative to control; assay type: functional
Outline: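 Splenocytes from treated infected BALB/c mice (day 4 or 7 post-treatment) isolated by Ficoll gradient, plated at 10^5/well in triplicate in phenol red-free RPMI 1640, stimulated with 5 μg/mL SLA for 72 h at 37 °C, 5% CO2. Proliferation read by MTT (0.5 mg/mL), formazan dissolved in DMSO, OD 540 nm.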

Leishmania donovani [11] = experiment: Induction of mitochondrial membrane potential loss in Leishmania donovani MHOM/IN/80/DD8 promastigote forms at 50 uM after 6 hrs by JC-1 staining based flow cytometry (reference value: 5.02%); assay type: functional
Leishmania donovani [12] = experiment: Antileishmanial activity against Leishmania donovani amastigote forms infected in Balb/c mouse assessed as inhibition of parasitic burden in spleen at 50 mg/kg, ip administered for 5 consecutive days measured up to 7 weeks post treatment by Giemsa staining based assay; assay type: functional, organism-based
[13] = Cmax in Swiss mouse at 50 mg/kg, po by LC-MS/MS analysis; assay type: ADME, organism-based; parameters: dose 50 mg/kg, route oral; conditions: in vivo
Leishmania donovani [14] = experiment: Induction of mitochondrial membrane potential loss in Leishmania donovani MHOM/IN/80/DD8 promastigote forms at 50 uM after 48 hrs by JC-1 staining based flow cytometry (reference value: 5.02%); assay type: functional
Leishmania donovani [15] = experiment: Antileishmanial activity against Leishmania donovani amastigote forms infected in Balb/c mouse assessed as reduction in spleen weight at 12.5 to 200 mg/kg, ip administered for 5 consecutive days co-treated with 5 to 25 mg/kg, po miltefosine; assay type: functional, organism-based
Leishmania donovani [16] = experiment: Antileishmanial activity against Leishmania donovani amastigote forms infected in Balb/c mouse assessed as inhibition of parasitic burden in liver at 50 mg/kg, ip administered for 5 consecutive days measured up to 7 weeks post treatment by Giemsa staining based assay; assay type: functional, organism-based
Leishmania donovani [17] = experiment: Antileishmanial activity against Leishmania donovani amastigote forms infected in Balb/c mouse assessed as inhibition of parasitic burden in spleen at 200 mg/kg, ip administered for 5 consecutive days measured on day 7 post last treatment by Giemsa staining based assay relative to control; assay type: functional; conditions: Leishmania donovani, ip, 168 h
Leishmania donovani [18] = experiment: Antileishmanial activity against Leishmania donovani MHOM/IN/80/DD8 promastigote forms harboring luciferase gene at 7.19 uM up to 72 hrs by MTT assay relative to control; assay type: functional; conditions: MHOM/IN/80/DD8, 72 h
Mus musculus [19] = experiment: Increase in IFN-gamma level in Balb/c mouse splenocytes infected with Leishmania donovani amastigote forms at 25 mg/kg, ip co-treated with 5 mg/kg, po miltefosine administered for 5 consecutive days measured on day 4 post last treatment by sandwich ELISA relative to control; assay type: functional
Outline: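 Splenocytes (2×10^6) from treated infected BALB/c mice taken on day 4 or 7 post-treatment. Cultured in phenol-red-free RPMI 1640 with 5 μg/mL soluble L. donovani antigen for 72 h at 37 °C, 5% CO2. Supernatant cytokines measured by sandwich ELISA against a standard curve. Mean ± SD, n = 5 mice per group, three independent experiments.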

[20] = Stability in pH 6.5 simulated intestinal fluid at 5 ug/ml after 120 mins by HPLC method
Outline: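 Incubated in simulated gastric fluid (pH 1.2) or simulated intestinal fluid (pH 6.5); percentage remaining intact determined after 120 min.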

Leishmania donovani [21] = experiment: Antileishmanial activity against Leishmania donovani MHOM/IN/80/DD8 promastigote forms harboring luciferase gene at 50 uM after 72 hrs by Steady-Glo reagent based luminescence assay relative to control; assay type: functional; conditions: MHOM/IN/80/DD8, 72 h, read-out: GI
Outline: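 Exponential-phase Dd8-Luc promastigotes at 1×10^6/mL in M199 with 10% FBS, 24 °C, given 50 and 25 µM for 72 h. Vehicle 0.1% DMSO. Steady-Glo added 1:1, luminescence (RLU) read. IC50 from four-parameter Hill regression, derived only where inhibition exceeded 90%. Means of at least three independent experiments.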

Structure (SMILES): COc1ccc(C2C3=C(CCC3=O)Nc3c2c(-c2c[nH]c4ccccc24)nn3-c2ccc(Cl)c(Cl)c2)cc1OC (stereo unspecified)
- inhibition of growth at 25 µM (Leishmania donovani [1]): 96.8%
- Activity (Leishmania donovani [2]): 52.6%
- CC50 at 72 h [3]: 409 µM
- inhibition in vivo at 50 mg/kg (Leishmania donovani [4]): > 91%
- IC50 (Leishmania donovani [5]): 4.05 µM
- selectivity ratio [6]: 101
- Activity (Leishmania donovani [7]): Active
- Activity (Leishmania donovani [8]): Active
- inhibition in vivo at 100 mg/kg (Leishmania donovani [9]): 92.7%
- fold change (FC) (Mus musculus [10]): 8.4
- Activity (Leishmania donovani [11]): 15.2%
- inhibition (Leishmania donovani [12]): Active
- Cmax [13]: 4.88 µM
- Activity (Leishmania donovani [14]): 44.9%
- Activity (Leishmania donovani [15]): Active
- inhibition (Leishmania donovani [16]): Active
- inhibition in vivo at 200 mg/kg (Leishmania donovani [17]): 90%
- inhibition at 7.19 µM (Leishmania donovani [18]): > 95%
- fold change (FC) (Mus musculus [19]): 9.1
- Stability [20]: 99%
- inhibition of growth at 50 µM (Leishmania donovani [21]): 93.3%
